# Results reported in ChEMBL document CHEMBL3632581, “Dimers of Melampomagnolide B Exhibit Potent Anticancer Activity against Hematological and Solid Tumor Cells” (J Med Chem, 2015).
# Assays:
# K562 = assay: Cytotoxicity against human K562 cells after 48 hrs by SRB assay; assay type: functional; settings: K562, 48 h; for CC50: read-out: LC50 (the source's name)
# How it was run: (§1)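 NCI-60 five-dose screen at 10−8 to 10−4 M. Cells were plated at 5,000–40,000/well in RPMI 1640 with 5% FBS and 2 mM L-glutamine, then preincubated 24 h, and time-zero plates were TCA-fixed. Compound was added from DMSO stocks and exposed 48 h at 37 °C. Cells were TCA-fixed, SRB-stained, and read at 515 nm. LC50 is the concentration halving the cell population through cell death.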
# SR = assay: Cytotoxicity against human SR cells after 48 hrs by SRB assay; assay type: functional; settings: for CC50: read-out: LC50 (the source's name)
# How it was run: (§2)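 NCI-60 screen: cells grown in RPMI 1640 with 5% FBS and 2 mM L-glutamine, plated at 5,000–40,000 cells/well by doubling time, and preincubated 24 h at 37 °C before drug. Drug was diluted from DMSO stock and given at five concentrations, 10−4 to 10−8 M, for 48 h. Cells fixed with cold TCA, SRB stained, OD read at 515 nm against time-zero and vehicle plates. LC50 taken as the concentration that halves cell population through cell death.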
# A549 = assay: Cytotoxicity against human A549 cells after 48 hrs by SRB assay; assay type: functional; settings: A549, 48 h; for CC50: read-out: LC50 (the source's name); how it was run: as §1
# HOP-92 = assay: Cytotoxicity against human HOP92 cells after 48 hrs by SRB assay; assay type: functional; settings: HOP-92, 48 h; for CC50: read-out: LC50 (the source's name); how it was run: as §1
# NCI-H226 = assay: Cytotoxicity against human NCI-H226 cells after 48 hrs by SRB assay; assay type: functional; settings: NCI-H226, 48 h; for CC50: read-out: LC50 (the source's name); how it was run: as §1
# NCI-H460 = assay: Cytotoxicity against human NCI-H460 cells after 48 hrs by SRB assay; assay type: functional; settings: NCI-H460, 48 h; for CC50: read-out: LC50 (the source's name); how it was run: as §1
# COLO 205 = assay: Cytotoxicity against human COLO205 cells after 48 hrs by SRB assay; assay type: functional; settings: COLO 205, 48 h; for CC50: read-out: LC50 (the source's name); how it was run: as §1
# HCC 2998 = assay: Cytotoxicity against human HCC2998 cells after 48 hrs by SRB assay; assay type: functional; settings: HCC 2998, 48 h; for CC50: read-out: LC50 (the source's name); how it was run: as §1
# HCT-116 = assay: Cytotoxicity against human HCT116 cells after 48 hrs by SRB assay; assay type: functional; settings: HCT-116, 48 h; for CC50: read-out: LC50 (the source's name); how it was run: as §1
# HCT-15 = assay: Cytotoxicity against human HCT15 cells after 48 hrs by SRB assay; assay type: functional; settings: HCT-15, 48 h; for CC50: read-out: LC50 (the source's name); how it was run: as §1
# HT-29 = assay: Cytotoxicity against human HT-29 cells after 48 hrs by SRB assay; assay type: functional; settings: HT-29, 48 h; for CC50: read-out: LC50 (the source's name); how it was run: as §1
# Malme-3M = assay: Cytotoxicity against human MALME-3M cells after 48 hrs by SRB assay; assay type: functional; settings: for CC50: read-out: LC50 (the source's name); how it was run: as §1
# SK-MEL-2 = assay: Cytotoxicity against human SK-MEL-2 cells after 48 hrs by SRB assay; assay type: functional; settings: SK-MEL-2, 48 h; for CC50: read-out: LC50 (the source's name); how it was run: as §1
# SK-MEL-28 = assay: Cytotoxicity against human SK-MEL-28 cells after 48 hrs by SRB assay; assay type: functional; settings: SK-MEL-28, 48 h; for CC50: read-out: LC50 (the source's name); how it was run: as §1
# UACC-257 = assay: Cytotoxicity against human UACC257 cells after 48 hrs by SRB assay; assay type: functional; settings: UACC-257, 48 h; for CC50: read-out: LC50 (the source's name); how it was run: as §2
# OVCAR-5 = assay: Cytotoxicity against human OVCAR5 cells after 48 hrs by SRB assay; assay type: functional; settings: OVCAR-5, 48 h; for CC50: read-out: LC50 (the source's name); how it was run: as §1
# OVCAR-8 = assay: Cytotoxicity against human OVCAR8 cells after 48 hrs by SRB assay; assay type: functional; settings: OVCAR-8, 48 h; for CC50: read-out: LC50 (the source's name); how it was run: as §1
# [1] = Cytotoxicity against human NCI-ADR-RES cells after 48 hrs by SRB assay; assay type: functional; settings: for CC50: read-out: LC50 (the source's name); how it was run: as §1
# SK-OV-3 = assay: Cytotoxicity against human SKOV3 cells after 48 hrs by SRB assay; assay type: functional; settings: SK-OV-3, 48 h; for CC50: read-out: LC50 (the source's name); how it was run: as §1
# 786-0 = assay: Cytotoxicity against human 786-0 cells after 48 hrs by SRB assay; assay type: functional; settings: 786-0, 48 h; for CC50: read-out: LC50 (the source's name); how it was run: as §1
# ACHN = assay: Cytotoxicity against human ACHN cells after 48 hrs by SRB assay; assay type: functional; settings: for CC50: read-out: LC50 (the source's name); how it was run: as §1
# SN12C = assay: Cytotoxicity against human SN12C cells after 48 hrs by SRB assay; assay type: functional; settings: for CC50: read-out: LC50 (the source's name); how it was run: as §1
# TK-10 = assay: Cytotoxicity against human TK10 cells after 48 hrs by SRB assay; assay type: functional; settings: TK-10, 48 h; for CC50: read-out: LC50 (the source's name); how it was run: as §2
# UO-31 = assay: Cytotoxicity against human UO31 cells after 48 hrs by SRB assay; assay type: functional; settings: UO-31, 48 h; for CC50: read-out: LC50 (the source's name); how it was run: as §2
# DU-145 = assay: Cytotoxicity against human DU145 cells after 48 hrs by SRB assay; assay type: functional; settings: DU-145, 48 h; how it was run: as §1
# MCF7 = assay: Cytotoxicity against human MCF7 cells after 48 hrs by SRB assay; assay type: functional; settings: MCF7, 48 h
# How it was run: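 NCI-60 screen: cells in RPMI 1640 with 5% FBS and 2 mM L-glutamine, preincubated 24 h at 37 °C. Compound was then added for 48 h at five concentrations (10−4 to 10−8 M). Cells were fixed with cold TCA and stained with 0.4% SRB in 1% acetic acid, and OD read at 515 nm. GI50 is the concentration halving net protein increase versus control.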
# [2] = Cytotoxicity against human Hs 578T cells after 48 hrs by SRB assay; assay type: functional; settings: for CC50: read-out: LC50 (the source's name); how it was run: as §1
# [3] = Antileukemic activity against human AML01 cells after 24 hrs by annexin V/7-AAD staining-based flow cytometric analysis; assay type: functional, cell-based
# How it was run: (§3)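 Primary AML specimens from consenting donors, isolated by Ficoll-Paque gradient and sometimes cryopreserved. Cells were held 1 h in serum-free IMDM with 20% BIT 9500, LDL and β-mercaptoethanol before drug (DMSO stock diluted in PBS, ≤0.5% DMSO final). Exposure was 24 h over 0.5-10 μM. Annexin V/7-AAD double-negative cells, normalized to vehicle, gave the EC50. Run in triplicate.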
# [4] = Antileukemic activity against human AML04 cells after 24 hrs by annexin V/7-AAD staining-based flow cytometric analysis; assay type: functional, cell-based; how it was run: as §3
# [5] = Antileukemic activity against human AML05 cells after 24 hrs by annexin V/7-AAD staining-based flow cytometric analysis; assay type: functional, cell-based; how it was run: as §3
# [6] = Cytotoxicity against hematopoietic progenitor cells isolated from human umbilical cord blood by annexin V staining-based flow cytometric analysis; assay type: cell-based
# How it was run: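 Cord-blood mononuclear cells from Ficoll-Paque were plated in serum-free medium, with drug from a DMSO stock (≤0.5% DMSO final). Cells were stained for CD34, CD45 and annexin V. The non-apoptotic fraction (annexin V-negative within the CD34+CD45dim compartment) was normalized to vehicle, and EC50 was fitted where possible. Triplicate.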
# [7] = Potency index, ratio of parthenolide EC50 to compound EC50 for human M9-ENL1 cells; assay type: functional
smiles,measurement,setting,value
C=C1C(=O)O[C@H]2[C@H]1CC/C(COC(=O)NCCCCNC(=O)OC/C1=C/CC[C@@]3(C)O[C@H]3[C@H]3OC(=O)C(=C)[C@@H]3CC1)=C\CC[C@@]1(C)O[C@@H]21,GI50,K562,0.66 µM
same,CC50,K562,> 100 µM
same,GI50,SR,0.54 µM
same,CC50,SR,> 100 µM
same,GI50,A549,8.02 µM
same,CC50,A549,58.7 µM
same,GI50,HOP-92,0.28 µM
same,CC50,HOP-92,46.1 µM
same,GI50,NCI-H226,11.4 µM
same,CC50,NCI-H226,81.6 µM
same,GI50,NCI-H460,4.61 µM
same,CC50,NCI-H460,60.7 µM
same,GI50,COLO 205,0.46 µM
same,CC50,COLO 205,5.79 µM
same,GI50,HCC 2998,2.35 µM
same,CC50,HCC 2998,9.73 µM
same,GI50,HCT-116,1.12 µM
same,CC50,HCT-116,6.19 µM
same,GI50,HCT-15,5.61 µM
same,CC50,HCT-15,56.3 µM
same,GI50,HT-29,0.6 µM
same,CC50,HT-29,> 100 µM
same,GI50,Malme-3M,0.45 µM
same,CC50,Malme-3M,8.43 µM
same,GI50,SK-MEL-2,1.77 µM
same,CC50,SK-MEL-2,29.3 µM
same,GI50,SK-MEL-28,0.52 µM
same,CC50,SK-MEL-28,8.08 µM
same,GI50,UACC-257,1.68 µM
same,CC50,UACC-257,22.9 µM
same,GI50,OVCAR-5,1.75 µM
same,CC50,OVCAR-5,7.79 µM
same,GI50,OVCAR-8,2.18 µM
same,CC50,OVCAR-8,40.2 µM
same,GI50,[1],37.7 µM
same,CC50,[1],> 100 µM
same,GI50,SK-OV-3,12.7 µM
same,CC50,SK-OV-3,50.4 µM
same,GI50,786-0,1.99 µM
same,CC50,786-0,9.11 µM
same,GI50,ACHN,3.44 µM
same,CC50,ACHN,39.8 µM
same,GI50,SN12C,2.75 µM
same,CC50,SN12C,39.5 µM
same,GI50,TK-10,1.61 µM
same,CC50,TK-10,11.3 µM
same,GI50,UO-31,7.61 µM
same,CC50,UO-31,47.7 µM
same,GI50,DU-145,3.21 µM
same,LC50 (concentration killing half the cells),DU-145,33.8 µM
same,GI50,MCF7,0.38 µM
same,GI50,[2],2.54 µM
same,CC50,[2],> 100 µM
same,EC50,[3],2.2 µM
same,EC50,[4],4.2 µM
same,EC50,[5],2 µM
same,EC50,[6],> 10 µM
same,Ratio EC50,[7],2
C=C1C(=O)O[C@H]2[C@H]1CC/C(COC(=O)NCCCCCNC(=O)OC/C1=C/CC[C@@]3(C)O[C@H]3[C@H]3OC(=O)C(=C)[C@@H]3CC1)=C\CC[C@@]1(C)O[C@@H]21,GI50,K562,0.56 µM
same,CC50,K562,> 100 µM
same,GI50,SR,0.38 µM
same,CC50,SR,> 100 µM
same,GI50,A549,14.9 µM
same,CC50,A549,71.7 µM
same,GI50,HOP-92,1.3 µM
same,CC50,HOP-92,8.61 µM
same,GI50,NCI-H226,2.56 µM
same,CC50,NCI-H226,30.9 µM
same,GI50,NCI-H460,4.34 µM
same,CC50,NCI-H460,50.7 µM
same,GI50,COLO 205,0.52 µM
same,CC50,COLO 205,7.97 µM
same,GI50,HCC 2998,6.71 µM
same,CC50,HCC 2998,53.9 µM
same,GI50,HCT-116,0.54 µM
same,CC50,HCT-116,4.56 µM
same,GI50,HCT-15,6.18 µM
same,CC50,HCT-15,49.8 µM
same,GI50,HT-29,0.51 µM
same,CC50,HT-29,4.85 µM
same,GI50,Malme-3M,2.06 µM
same,CC50,Malme-3M,27.3 µM
same,GI50,SK-MEL-2,2.01 µM
same,CC50,SK-MEL-2,7.81 µM
same,GI50,SK-MEL-28,1.58 µM
same,CC50,SK-MEL-28,12.6 µM
same,GI50,UACC-257,2.07 µM
same,CC50,UACC-257,42.4 µM
same,GI50,OVCAR-5,1.67 µM
same,CC50,OVCAR-5,7.47 µM
same,GI50,OVCAR-8,3.27 µM
same,CC50,OVCAR-8,61 µM
same,GI50,[1],70 µM
same,CC50,[1],> 100 µM
same,GI50,SK-OV-3,5.99 µM
same,CC50,SK-OV-3,49.9 µM
same,GI50,786-0,1.57 µM
same,CC50,786-0,6.39 µM
same,GI50,ACHN,3.05 µM
same,CC50,ACHN,35.4 µM
same,GI50,SN12C,2.49 µM
same,CC50,SN12C,45.5 µM
same,GI50,TK-10,1.82 µM
same,CC50,TK-10,11.8 µM
same,GI50,UO-31,8.9 µM
same,CC50,UO-31,52.3 µM
same,GI50,DU-145,3.06 µM
same,LC50 (concentration killing half the cells),DU-145,32.6 µM
same,GI50,MCF7,0.39 µM
same,CC50,MCF7; read-out: LC50 (the source's name),6.2 µM
same,GI50,[2],2.91 µM
same,CC50,[2],> 100 µM
same,EC50,[3],1.6 µM
same,EC50,[4],3.5 µM
same,EC50,[5],1.6 µM
same,EC50,[6],> 10 µM
same,Ratio EC50,[7],2
